Most compounds without a hit are left out; they make up all but 1.3% or so of the library.
TAG inh – reduces triacylglycerol accumulation in H9c2 cells; Nile Red lipid (TAG) fluorescence; cells loaded with 200 µM oleic acid; inhibition, % at 12.5 µM; hit rate 0.66% among 230,000;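 active = pattern-corrected inhibition of lipid staining of at least 50% with the nuclear-stain viability signal not falling by more than 50%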
GSK3 alpha inh – inhibitors of human GSK-3 alpha kinase | P49840 | ADP-Glo luminescence, 60 min | inhibition, % at 10 µM | hit rate 0.1% among 320,000;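 active = more than half of replicates show inhibition above 20%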;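 also: GST-tagged GSK-3 alpha with peptide substrate and 25 µM ATP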
Target sequence (P49840 whole entry, looked up): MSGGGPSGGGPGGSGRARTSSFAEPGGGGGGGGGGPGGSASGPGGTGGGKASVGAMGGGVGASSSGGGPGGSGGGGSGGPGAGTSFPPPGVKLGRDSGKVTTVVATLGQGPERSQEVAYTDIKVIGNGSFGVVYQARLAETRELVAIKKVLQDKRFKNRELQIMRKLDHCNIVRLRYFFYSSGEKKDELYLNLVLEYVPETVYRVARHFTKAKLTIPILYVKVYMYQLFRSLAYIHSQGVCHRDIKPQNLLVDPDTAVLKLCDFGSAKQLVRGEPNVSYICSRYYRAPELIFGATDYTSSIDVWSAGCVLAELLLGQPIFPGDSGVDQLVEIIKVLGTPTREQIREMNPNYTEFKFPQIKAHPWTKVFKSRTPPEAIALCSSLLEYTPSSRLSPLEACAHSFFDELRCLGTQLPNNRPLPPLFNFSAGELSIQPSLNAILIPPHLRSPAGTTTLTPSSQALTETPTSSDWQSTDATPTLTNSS
GSK3beta inhib – human GSK3beta kinase inhibition; activity score (negative = inhibition), % at 10 µM; GST-GSK3beta kinase, ADP-Glo luminescence, 60 min; stronger effect = lower value; hit rate 0.038% among 300,000;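 active = more than half of replicate wells score below -50%, meaning over 50% inhibition versus plate controls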
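Test system – GST-tagged human GSK3beta kinase, cell-free · Incubation – 60 min enzyme reaction, room temperature · Signal – ADP-Glo luminescence · Also added – peptide substrate and ATP at 25 µM · Controls – DMSO neutral wells and GW8510 at 20 µM as positive · Buffer or medium – Tris/MgCl2 kinase buffer · Measure – Luminescence-derived activity versus plate DMSO and GW8510 wells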
LANA-H2A inh – blocks KSHV LANA binding to histone H2A/H2B; Q9QR71; cell-free LANA-H2A/H2B peptide, fluorescence polarization; inhibition, % (test concentration not listed); hit rate 0.6% among 320,000; AID 2629; in the data active = inhibition mostly above about 10%, no sharp cut-off; inactive = mostly below about 6.7%
Lipid droplet – hepatic lipid droplet formation modulation | hit rate 0.4% among 240,000 | inhibition, % at 6.5 µM | AML12 mouse hepatocytes, oleate lipid droplets, BODIPY imaging | AID 1656;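 active = lipid droplet intensity inhibited by at least 50%, with more than 500 cells counted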
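Assay system: AML12 mouse liver cells | Compound: 6.5 µM single-point dosing | Schedule: Overnight exposure | Technique: Fluorescence imaging, 20x objective, two fields per well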
STK33 inh – human STK33 kinase inhibition. Q9BYT3. purified STK33, MBP phosphorylation, ADP-Glo luminescence. inhibition, % at 10 µM. hit rate 0.073% among 320,000. AID 2661;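 active = inhibition at or above 25%, using the most active replicate where run in duplicate; inactive = inhibition below 25%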
Of the large screens only hits and unclear results are named; the others gave an inactive call.

Cc1ccc(OCCNC(=O)CCc2nc3sc4c(c3c(=O)[nH]2)CCCC4)cc1	LANA-H2A inh 35
NC(=O)C1CCN(C(=S)NC2CC3C=CC2C3)CC1 (centres undefined)	none
Cc1ccc(Nc2nc(N3CCOCC3)nc(N3CCOCC3)n2)cc1	none (no result: TAG inh, Lipid droplet)
C#CCOCCOCCOCCNc1nc(N2CCN(C(=O)CCCCCCCCCCNC(=O)[C@H]([C@@H](C)CC)n3cc(CCCCN=C(N)N)nn3)CC2)nc(N2CCN(C(=O)CCCCCCCCCCNC(=O)[C@H](CCCN=C(N)N)n3cc(C[C@@H](C)CC)nn3)CC2)n1	STK33 inh 31 (no result: TAG inh, GSK3beta inhib, Lipid droplet)
CCC(C)Nc1nc(N)c([N+](=O)[O-])c(Nc2ccccc2OC)n1 (centres undefined)	GSK3 alpha inh 66, GSK3beta inhib -55
Cc1ccsc1C1C2=C(CC(C)(C)CC2=O)Nc2ncnn21 (centres undefined)	GSK3 alpha inh 63 (no result: Lipid droplet)
COc1ccc(C(=O)N(C)C2(C)CCS(=O)(=O)C2)cc1OC (centres undefined)	none (no result: Lipid droplet)
Cc1ccc(OCCN(C)C(=O)c2cc(COc3ccc(F)cc3F)on2)cc1	LANA-H2A inh 173
COc1ccc(-c2nn(-c3ccccc3)cc2/C=N/N=C(N)N)cc1OC	none (no result: TAG inh)
C=CCN=C1SCC(=O)N1S(=O)(=O)c1ccccc1	none (no result: Lipid droplet)
CN1Cc2c(N3CCOCC3)nc3sc(C(=O)c4ccc(Br)cc4)c(N)c3c2CC1(C)C	TAG inh 68
COc1ccc(Cc2nnc(SCC(=O)Nc3ccc(C)cc3)n(N)c2=O)cc1	TAG inh 59 (no result: Lipid droplet)
COc1ccc(-c2nc3c(c4nnc(SC(C)C(=O)Nc5ccccc5)n24)COC(C)(C)C3)cc1 (centres undefined)	Lipid droplet 66 (no result: TAG inh)
O=C(CCl)Nc1ccc(-c2ccccc2)cc1	TAG inh 56.4
O=C1/C(=C/c2ccc(O)c(O)c2)Oc2cc(O)ccc21	STK33 inh 46 (no result: TAG inh, GSK3beta inhib)
CC1=C(C(=O)OCc2ccc3c(c2)OCO3)C(c2ccccc2)NC(=O)N1 (centres undefined)	GSK3 alpha inh 62.5 (no result: TAG inh, Lipid droplet)
COc1ccc(C(=O)NNC(=O)CSc2nnnn2-c2cc(OC)cc(OC)c2)cc1	none (no result: TAG inh)
CN(C)C(=O)C1CC(=O)OC12CCCCC2 (centres undefined)	none
Cn1nnnc1Sc1ncnc2scc(-c3ccc(Br)cc3)c12	TAG inh 58 (no result: GSK3beta inhib, Lipid droplet)
COC(=O)C1=C(C)NC(C)=C(C(=O)OC)C1C1CC=CCC1 (centres undefined)	LANA-H2A inh 8.1
O=C(NNC(=O)c1cccc2ccccc12)c1ccco1	none (no result: Lipid droplet)
COc1cccc(N2CCN(C(=O)c3nc4nc(C)cc(C)n4n3)CC2)c1	none
COC(=O)C1CCN(C(=O)c2ccc(Cl)c(S(=O)(=O)NCc3cccnc3)c2)CC1	LANA-H2A inh 43.3 (no result: TAG inh)
COc1cc(/C=C2\CCC/C(=C\c3ccc(O)c(OC)c3)C2=O)ccc1O	none (no result: TAG inh)
C=CCNC(=S)Nc1ccc(Cl)cc1F	none
COc1ccc(NC(=O)CC2SC(=NCC3CCCO3)NC2=O)cc1 (centres undefined)	none
CC1=CC2=NC(=O)CC(C)(C(=O)N(CC(=O)NC3CCCC3)c3ccccc3C)N2C=C1 (centres undefined)	LANA-H2A inh 11
Cc1ccc(S(=O)(=O)NCCC(=O)N2CCC(C(N)=O)CC2)cc1C	none (no result: Lipid droplet)
Cc1ccccc1Oc1nc(-c2ccccn2)nc2ccccc12	TAG inh 57.2
CCOC(=O)c1nn(-c2ccc(F)cc2)c(C)c1C(C)=O	none (no result: GSK3 alpha inh)
CCCCCCCCCCCCCCCC[n+]1cccc2ccccc21	STK33 inh 50.0 (no result: TAG inh, GSK3beta inhib)
O=C(NC1CCC1)C1CCC(=O)N(Cc2cccc(F)c2)C1 (centres undefined)	LANA-H2A inh 38
O=C(Nc1ccccc1F)C(=O)Nc1cccc2ccccc12	none (no result: TAG inh, GSK3beta inhib)
CC(C)(C)NC(=O)/C(=C/c1ccccc1F)NC(=O)c1ccc([N+](=O)[O-])cc1	none
CCCCNc1c2c3c(cccc3n(C)c1=O)C(=O)c1ccccc1-2	LANA-H2A inh 23 (no result: TAG inh)
O=S(=O)(c1ccc2[nH]c3c(c2c1)CCCC3)N1CCCCC1	LANA-H2A inh 18.0 (no result: TAG inh)
CCCCc1ccc(Nc2nc(N3CCOCC3)nc(N3CCOCC3)n2)cc1	LANA-H2A inh 21 (no result: TAG inh)
CCN(CC)C(=O)COC(=O)c1ccc(C)c(NC(=O)c2ccco2)c1	none
Nc1ccc(C#Cc2ccc3c(=O)c4ccccc4oc3c2)cc1	none (no result: Lipid droplet)
COc1cccc(-c2sc3cc(OC)c(OC)cc3c2-c2ccc(OCCN3CCCCC3)cc2)c1	TAG inh 92 (no result: GSK3 alpha inh, GSK3beta inhib, LANA-H2A inh, Lipid droplet, STK33 inh)
C#CCOCCOCCOCCNc1nc(N2CCN(C(=O)CCCCCCCCCCNC(=O)[C@H](CCCN=C(N)N)n3cc(C[C@@H](C)CC)nn3)CC2)nc(N2CCN(C(=O)CCCCCCCCCCNC(=O)[C@@H]([C@H](C)CC)n3cc(CCCCCN)nn3)CC2)n1	STK33 inh 27 (no result: TAG inh, GSK3beta inhib, Lipid droplet)
C#CCOCCOCCOCCNc1nc(N2CCN(C(=O)CCCCCCCCCCNC(=O)[C@H](CCCCN)n3cc(C)nn3)CC2)nc(N2CCN(C(=O)CCCCCCCCCCNC(=O)[C@H](CCCN=C(N)N)n3cc(C[C@@H](C)CC)nn3)CC2)n1	none (no result: TAG inh, GSK3beta inhib, Lipid droplet)
COc1cc2c(cc1OC)C(=NO)CCCC2	none (no result: GSK3 alpha inh, GSK3beta inhib, LANA-H2A inh, Lipid droplet, STK33 inh)

Compound activity: PubChem, several laboratories
